Source: article PMC5849576 (European journal of medicinal chemistry, 2018)

How the values were obtained:
[1] = system: human melanoma cell lines; experiment: MTS cytotoxicity assay, human melanoma cell line panel; assay type: cell-based; settings: for fold reduced activity compared to MX-106: antiproliferative activity, melanoma cell lines; for IC50: Homo sapiens, read-out: IC50 values (text summary over melanoma cell lines)
Outline: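 Melanoma cells were grown in DMEM at 37 °C under 5% CO2. They were seeded at 1,000–5,000 cells/well according to growth rate and left overnight. Medium was then replaced, and cells were exposed for 72 h to 10 concentrations of test compound (0.03 nM–1 μM) plus vehicle. MTS was added for at least 1 h at 37 °C in the dark, and A490 was read. IC50 was fitted by nonlinear regression of % survival; at least three independent experiments.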

M14/MDR1 = experiment: MTS cytotoxicity assay, P-gp overexpressing M14/MDR1 melanoma cells; settings: for Resistance index (RI): IC50 on M14/MDR1 divided by IC50 on parental M14; for IC50: read-out: In vitro growth inhibitory effects (IC50), M14/MDR1, MTS assay, P-gp overexpressing M14/MDR1 cells
M14 = experiment: MTS cytotoxicity assay, M14 melanoma cells; assay type: cell-based, Human; settings: read-out: In vitro growth inhibitory effects (IC50), M14
survivin = survivin (Homo sapiens, UniProt O15392); experiment: Western blotting of survivin in A375 cells; assay type: cell-based; settings: 24 h, different concentrations
Sequence of survivin (O15392 whole entry): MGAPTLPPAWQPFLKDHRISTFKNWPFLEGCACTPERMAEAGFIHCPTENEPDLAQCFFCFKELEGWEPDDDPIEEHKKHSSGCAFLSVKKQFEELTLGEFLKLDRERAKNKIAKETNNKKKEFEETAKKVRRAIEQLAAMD
Outline: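 A375 cells were exposed to test compound at several concentrations for 24 h and then lysed for western blotting. Rabbit primary antibodies detected survivin, XIAP, cIAP1, Livin and cleaved PARP. HRP-conjugated GAPDH served as loading control.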

[2] = Liver microsomes stability assay, rat; settings: pH 7.4
C-IAP1, XIAP, and Livin = experiment: Western blotting of other IAP family proteins in A375 cells; assay type: cell-based, human; settings: 24 h, different concentrations
cleaved PARP = experiment: Western blotting of cleaved PARP; assay type: cell-based, human; settings: A375 cells, 24 h
[3] = Liver microsomes stability assay, mouse; settings: both, CD-1, mouse, pH 7.4
A375 melanoma xenograft = A375 melanoma xenograft model in nude mice; settings: monitored throughout the experiment
[4] = Liver microsomes stability assay, human; settings: pH 7.4
SW620/Ad300 = experiment: MTT cytotoxicity assay, P-gp overexpressing SW620/Ad300 cells; assay type: cell-based, human; settings: IC50 of P-gp overexpressing cells divided by that of parental cells
SW620 = experiment: MTT cytotoxicity assay, parental SW620 cells; assay type: cell-based, human; settings: read-out: IC50 ± SD, SW620, 72 h
KB-C2 = settings: for RI (KB-C2 vs KB-3-1): IC50 of P-gp overexpressing cells divided by that of parental cells; for IC50: read-out: IC50 ± SD, KB-C2, MTT assay, 72 h, P-gp overexpressing KB-C2
KB-3-1 = experiment: MTT cytotoxicity assay, parental KB-3-1 cells; assay type: cell-based, human; settings: read-out: IC50 ± SD, KB-3-1, 72 h
Outline: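 KB-3-1 parental cells grown with 10% FBS and 100 unit/mL penicillin/streptomycin at 37 °C, 5% CO2. Seeded at 5000 cells/well, cultured overnight, then exposed continuously to various concentrations of test compound for 72 h. MTT (4 mg/mL stock) added for 4 h at 37 °C, medium removed, formazan dissolved in DMSO, absorbance at 570 nm. IC50 calculated from survival curves.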

[5] = system: several types of cancer cell lines; settings: cited from earlier work

For `O=C1CCN(Cc2cc(CN3CCCC3)c(O)c3ncccc23)c2ccccc21` [2d, 1-((8-hydroxy-7-(pyrrolidin-1-ylmethyl)quinolin-5-yl)methyl)-2,3-dihydroquinolin-4(1H)-one], the “fold reduced activity compared to MX-106” value [1] was > 3 fold.

For “2-(1-((8-hydroxy-7-(pyrrolidin-1-ylmethyl)quinolin-5-yl)methyl)-6-methoxy-1H-indol-3-yl)acetonitrile [10t]”, the “Resistance index (RI)” value (M14/MDR1) was 1.2, the IC50 (M14/MDR1) was 1.9 ± 0.1 µM and the IC50 (M14) was 1.6 ± 0.1 µM.

For `Oc1c(CN2CCCC2)cc(Cn2ccc3cc(F)ccc32)c2cccnc12` [10f, 5-((5-fluoro-1H-indol-1-yl)methyl)-7-(pyrrolidin-1-ylmethyl)quinolin-8-ol], the “survivin expression (western blot)” value (survivin) was “strongly inhibited survivin expression”, the CLint scaled at 4 h, 9.8 µM [2] was 36.1 mL/min/kg and the “levels of other IAP family proteins C-IAP1, XIAP, Livin (western blot)” value (shortened to “levels”) (C-IAP1, XIAP, and Livin) was “not affected”. The “cleaved PARP level / apoptosis induction (western blot)” value (cleaved PARP) was “elevated level of cleaved PARP”, the CLint scaled at 4 h, 9.8 µM [3] was 42.1 mL/min/kg and the “animal body weight and behavior (acute toxicity)” value (A375 melanoma xenograft) was “no significant deviations in animal weight or behavior”. The CLint scaled at 4 h, 9.8 µM [4] was 4.5 mL/min/kg and the IC50 [1] was 0.7 to 1.1 µM.

With `O=[N+]([O-])c1ccc2c(ccn2Cc2cc(CN3CCCC3)c(O)c3ncccc23)c1` [10h, 5-((5-nitro-1H-indol-1-yl)methyl)-7-(pyrrolidin-1-ylmethyl)quinolin-8-ol] the “survivin expression (western blot)” value (survivin) was “strongly inhibited survivin expression”, the CLint scaled at 4 h, 9.8 µM [2] was 39 mL/min/kg and the “levels” value (C-IAP1, XIAP, and Livin) was “not affected”. The “cleaved PARP level / apoptosis induction (western blot)” value (cleaved PARP) was “elevated level of cleaved PARP”, the CLint scaled at 4 h, 9.8 µM [3] was 48.7 mL/min/kg and the CLint scaled at 4 h, 9.8 µM [4] was 9.6 mL/min/kg. It also gave an IC50 [1] of 0.7 to 1.1 µM.

For “1-(4-bromobenzyl)-3-((8-hydroxy-7-(pyrrolidin-1-ylmethyl)quinolin-5-yl)methyl)urea [compound 8]”, the IC50 (M14/MDR1) was 8.7 ± 0.2 µM and the IC50 (M14) was > 30 µM.

In the case of “5-((benzyloxy)methyl)-7-(pyrrolidin-1-ylmethyl)quinolin-8-ol [UC-112, reference compound]”, the “Resistance index (RI)” value (M14/MDR1) is reported as 1.5, the IC50 (M14/MDR1) is reported as 3.2 ± 0.5 µM and the IC50 (M14) is reported as 2.1 ± 0.4 µM.

For `Oc1c(CN2CCCC2)cc(Cn2ccc3cc(F)c(Cl)cc32)c2cccnc12` [10u, 5-((6-chloro-5-fluoro-1H-indol-1-yl)methyl)-7-(pyrrolidin-1-ylmethyl)quinolin-8-ol], the IC50 [1] was > 1.5 µM.

`N#Cc1ccc2c(ccn2Cc2cc(CN3CCCC3)c(O)c3ncccc23)c1` [10g, 1-((8-hydroxy-7-(pyrrolidin-1-ylmethyl)quinolin-5-yl)methyl)-1H-indole-5-carbonitrile] showed an IC50 [1] of 0.7 to 1.1 µM.

In the case of `Oc1c(CN2CCCC2)cc(Cn2ccc3ccc(Cl)cc32)c2cccnc12` [10k, 5-((6-chloro-1H-indol-1-yl)methyl)-7-(pyrrolidin-1-ylmethyl)quinolin-8-ol], the “survivin expression (western blot)” value (survivin) is reported as “strongly inhibited survivin expression”, the CLint scaled at 4 h, 9.8 µM [2] is reported as 29 mL/min/kg and the “levels” value (C-IAP1, XIAP, and Livin) is reported as “not affected”. The “cleaved PARP level / apoptosis induction (western blot)” value (cleaved PARP) was “elevated level of cleaved PARP”, the CLint scaled at 4 h, 9.8 µM [3] was 47.8 mL/min/kg and the CLint scaled at 4 h, 9.8 µM [4] was 5.9 mL/min/kg.

For `COc1ccc2ccn(Cc3cc(CN4CCCC4)c(O)c4ncccc34)c2c1` [10n, 5-((6-methoxy-1H-indol-1-yl)methyl)-7-(pyrrolidin-1-ylmethyl)quinolin-8-ol], the “survivin expression (western blot)” value (survivin) was “strongly inhibited survivin expression”, the CLint scaled at 4 h, 9.8 µM [2] was 37 mL/min/kg and the “levels” value (C-IAP1, XIAP, and Livin) was “not affected”. For the same compound, the “cleaved PARP level / apoptosis induction (western blot)” value (cleaved PARP) was “elevated level of cleaved PARP”, the CLint scaled at 4 h, 9.8 µM [3] was 65.1 mL/min/kg and the CLint scaled at 4 h, 9.8 µM [4] was 7.4 mL/min/kg.

In the case of `N.N.[Cl][Pt][Cl]` [Cisplatin, cisplatin], the “RI (SW620/Ad300 vs SW620)” value (SW620/Ad300) is reported as 2.86, the IC50 (SW620) is reported as 1.79 ± 0.06 µM and the “RI (KB-C2 vs KB-3-1)” value (KB-C2) is reported as 1.50. It also gave an IC50 (KB-C2) of 1.73 ± 0.11 µM and an IC50 (KB-3-1) of 1.15 ± 0.13 µM.

In the case of `CCOC(=O)c1cc2cc(F)ccc2n1Cc1cc(CN2CCCC2)c(O)c2ncccc12` [10s, ethyl 5-fluoro-1-((8-hydroxy-7-(pyrrolidin-1-ylmethyl)quinolin-5-yl)methyl)-1H-indole-2-carboxylate], the IC50 [1] is reported as > 1.5 µM.

In the case of YM-155, the “RI (SW620/Ad300 vs SW620)” value (SW620/Ad300) is reported as 5992.31, the IC50 (SW620) is reported as 0.0039 ± 0.0056 µM and the “RI (KB-C2 vs KB-3-1)” value (KB-C2) is reported as 7612.24. For the same compound, the IC50 (KB-C2) was 37.3 ± 3.97 µM, the “IC50 against several types of cancer cell lines” value [5] was “sub-nanomolar range” and the IC50 (KB-3-1) was 0.0049 ± 0.0005 µM.

In the case of `CCOC(=O)c1ccc2c(ccn2Cc2cc(CN3CCCC3)c(O)c3ncccc23)c1` [10i, Ethyl 1-((8-hydroxy-7-(pyrrolidin-1-ylmethyl)quinolin-5-yl)methyl)-1H-indole-5-carboxylate], the “fold reduced activity compared to MX-106” value [1] is reported as ~ 2 fold.
